Assay results as given in ChEMBL document CHEMBL4406821, “Novel dual inhibitors targeting CDK4 and VEGFR2 synergistically suppressed cancer progression and angiogenesis” (Eur J Med Chem, 2019).
The source made the active and inactive calls. The calls are words filed in the database; no cut-off is given here.

What was measured:
[1] = Toxicity in BALB/c mouse assessed as effect on blood parameter by measuring MCV at 40 mg/kg, po administered once two days for 4 times by hematology analyzer; details: in vivo
HeLa [2] = experiment: Induction of apoptosis in human HeLa cells assessed as increase in late apoptotic cells at 20 to 40 nM incubated for 48 hrs by annexin V FITC and propidium iodide staining based flow cytometry; format: functional, cell-based
Outline: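 Cells were treated for 48 h, stained with FITC Annexin V and PI, and analyzed by flow cytometry to count early and late apoptotic cells.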

[3] = molecular target: Calcium/calmodulin-dependent protein kinase type IV (Homo sapiens) (UniProt Q16566); experiment: Inhibition of recombinant full length human CAMK4 at 1 uM using calmodulin as substrate incubated for 40 mins in presence of [gamma-33P]-ATP by scintillation counting method relative to control
Outline: (§1)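 Kinase panel profiling at 1 μM performed by Eurofins KinaseProfiler; percent inhibition reported as mean of two independent experiments.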

[4] = molecular target: Proto-oncogene tyrosine-protein kinase receptor Ret (Homo sapiens) (UniProt P07949); experiment: Inhibition of recombinant human RET (658 to end residues) at 1 uM using KKKSPGEYVNIEFG as substrate incubated for 40 mins in presence of [gamma-33P]-ATP by scintillation counting method relative to control
[5] = molecular target: Mast/stem cell growth factor receptor Kit (Homo sapiens) (UniProt P10721); experiment: Inhibition of recombinant human cKIT (544 to end residues) at 1 uM using poly(Glu, Tyr) 4:1 as substrate incubated for 40 mins in presence of [gamma-33P]-ATP by scintillation counting method relative to control
Mast/stem cell growth factor receptor Kit (Homo sapiens), sequence (P10721 whole entry): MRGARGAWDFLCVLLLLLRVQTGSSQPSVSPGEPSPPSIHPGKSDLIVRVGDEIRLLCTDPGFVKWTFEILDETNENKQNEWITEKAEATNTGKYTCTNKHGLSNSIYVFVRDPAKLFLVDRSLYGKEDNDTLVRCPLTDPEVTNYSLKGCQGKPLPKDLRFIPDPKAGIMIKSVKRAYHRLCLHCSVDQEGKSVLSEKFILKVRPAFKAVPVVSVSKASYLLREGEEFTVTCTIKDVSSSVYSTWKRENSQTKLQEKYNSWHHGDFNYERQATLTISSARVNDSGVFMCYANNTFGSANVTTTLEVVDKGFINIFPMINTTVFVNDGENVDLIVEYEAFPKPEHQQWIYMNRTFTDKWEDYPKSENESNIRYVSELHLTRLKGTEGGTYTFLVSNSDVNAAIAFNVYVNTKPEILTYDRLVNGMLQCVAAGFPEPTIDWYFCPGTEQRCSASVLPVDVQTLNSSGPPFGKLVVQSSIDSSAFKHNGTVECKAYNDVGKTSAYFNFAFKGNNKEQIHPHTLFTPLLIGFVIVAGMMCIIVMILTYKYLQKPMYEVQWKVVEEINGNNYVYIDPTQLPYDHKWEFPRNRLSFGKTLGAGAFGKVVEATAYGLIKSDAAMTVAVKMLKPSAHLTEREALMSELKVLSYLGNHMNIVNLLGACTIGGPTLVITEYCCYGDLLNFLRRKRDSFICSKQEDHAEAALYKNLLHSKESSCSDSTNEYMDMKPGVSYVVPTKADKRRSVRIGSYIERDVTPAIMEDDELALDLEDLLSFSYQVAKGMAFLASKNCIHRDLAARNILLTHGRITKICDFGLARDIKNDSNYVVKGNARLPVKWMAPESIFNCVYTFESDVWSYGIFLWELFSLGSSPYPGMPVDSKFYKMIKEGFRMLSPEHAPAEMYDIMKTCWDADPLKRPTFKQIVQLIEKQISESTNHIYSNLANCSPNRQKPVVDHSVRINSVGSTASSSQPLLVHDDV
Outline: (§2)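 Tested at a single 1 uM in an outsourced commercial kinase-profiling panel, read as percent inhibition. Each value is the mean of two independent experiments.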

[6] = molecular target: Protein kinase C gamma type (Homo sapiens) (UniProt P05129); experiment: Inhibition of recombinant human full length PKCgamma at 1 uM using histone H1 as substrate incubated for 40 mins in presence of [gamma-33P]-ATP by scintillation counting method relative to control
[7] = n-octanol/water partition coefficient, log P of the compound by shake flask method based HPLC analysis; format: physicochemical
[8] = molecular target: Serine/threonine-protein kinase tousled-like 1 (Homo sapiens) (UniProt Q9UKI8); experiment: Inhibition of recombinant human full length TLK1 at 1 uM using casein as substrate incubated for 40 mins in presence of [gamma-33P]-ATP by scintillation counting method relative to control
[9] = molecular target: G protein-coupled receptor kinase 6 (Homo sapiens) (UniProt P43250); experiment: Inhibition of recombinant human full length GRK6 at 1 uM using casein as substrate incubated for 40 mins in presence of [gamma-33P]-ATP by scintillation counting method relative to control
G protein-coupled receptor kinase 6 (Homo sapiens), sequence (P43250 whole entry, looked up): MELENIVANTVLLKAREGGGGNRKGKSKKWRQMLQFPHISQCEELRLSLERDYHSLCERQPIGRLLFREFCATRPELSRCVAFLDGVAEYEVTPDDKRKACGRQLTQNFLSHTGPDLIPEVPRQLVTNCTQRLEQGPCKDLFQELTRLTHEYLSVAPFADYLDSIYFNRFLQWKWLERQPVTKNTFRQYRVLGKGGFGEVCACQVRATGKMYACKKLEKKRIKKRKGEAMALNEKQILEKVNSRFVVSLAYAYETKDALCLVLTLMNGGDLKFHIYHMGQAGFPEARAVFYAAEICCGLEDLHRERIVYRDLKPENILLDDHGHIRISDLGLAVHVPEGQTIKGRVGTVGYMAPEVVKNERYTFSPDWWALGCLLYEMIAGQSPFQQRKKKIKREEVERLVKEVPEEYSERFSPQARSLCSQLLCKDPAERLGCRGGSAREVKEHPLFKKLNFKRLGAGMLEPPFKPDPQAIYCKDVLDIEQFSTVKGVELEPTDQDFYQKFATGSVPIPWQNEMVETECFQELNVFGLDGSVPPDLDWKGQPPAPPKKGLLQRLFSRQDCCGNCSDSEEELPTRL
Outline: as §2

[10] = molecular target: Vascular endothelial growth factor receptor 2 (Homo sapiens, UniProt P35968); experiment: Inhibition of VEGFR2 in HUVEC cells assessed as reduction in Akt phosphorylation at 20 to 40 nM incubated for 48 hrs by Western blot analysis; format: cell-based
Outline: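 HUVECs were maintained in 1640 medium with 10% FBS. They were treated with graded concentrations for 48 h, PBS-washed and lysed in RIPA buffer. Immunoblots were probed for total and phospho VEGFR2, STAT3, Akt, Erk1 and Src, each at 1:1000. β-actin served as loading control.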

[11] = Toxicity in NOD/SCID BALB/c mouse xenografted with human SiHa cells assessed as effect on blood parameter by measuring neutrophils content at 40 mg/kg, po administered once two days for 4 times by hematology analyzer; format: organism-based; details: in vivo
[12] = AUC (0 to infinity) in Sprague-Dawley rat at 10 mg/kg, po by HPLC-MS analysis; format: ADME, organism-based; set-up: dose 10 mg/kg, time infinity, route oral; details: in vivo
Outline: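 Rats fitted with jugular vein catheters for serial blood sampling. Compound dissolved in saline with 5% (v/v) DMSO and given as a single 10 mg/kg dose iv or po after an overnight fast, n = 5 per group. Plasma isolated at once and measured by HPLC with tandem MS detection. Parameters derived by noncompartmental fitting.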

[13] = molecular target: Serine/threonine-protein kinase PRP4 homolog (Homo sapiens) (UniProt Q13523); experiment: Inhibition of recombinant human PRP4 (663 to end residues) at 1 uM using casein as substrate incubated for 40 mins in presence of [gamma-33P]-ATP by scintillation counting method relative to control
[14] = molecular target: G protein-coupled receptor kinase 5 (Homo sapiens) (UniProt P34947); experiment: Inhibition of recombinant human full length GRK5 at 1 uM using casein as substrate incubated for 40 mins in presence of [gamma-33P]-ATP by scintillation counting method relative to control
Outline: as §2

[15] = molecular target: Myosin light chain kinase 2, skeletal/cardiac muscle (Homo sapiens) (UniProt Q9H1R3); experiment: Inhibition of recombinant human full length MYLK2 at 1 uM using KKLNRTLSFAEPG as substrate incubated for 40 mins in presence of [gamma-33P]-ATP by scintillation counting method relative to control
Myosin light chain kinase 2, skeletal/cardiac muscle (Homo sapiens), sequence (Q9H1R3 whole entry, the tested form may be a part): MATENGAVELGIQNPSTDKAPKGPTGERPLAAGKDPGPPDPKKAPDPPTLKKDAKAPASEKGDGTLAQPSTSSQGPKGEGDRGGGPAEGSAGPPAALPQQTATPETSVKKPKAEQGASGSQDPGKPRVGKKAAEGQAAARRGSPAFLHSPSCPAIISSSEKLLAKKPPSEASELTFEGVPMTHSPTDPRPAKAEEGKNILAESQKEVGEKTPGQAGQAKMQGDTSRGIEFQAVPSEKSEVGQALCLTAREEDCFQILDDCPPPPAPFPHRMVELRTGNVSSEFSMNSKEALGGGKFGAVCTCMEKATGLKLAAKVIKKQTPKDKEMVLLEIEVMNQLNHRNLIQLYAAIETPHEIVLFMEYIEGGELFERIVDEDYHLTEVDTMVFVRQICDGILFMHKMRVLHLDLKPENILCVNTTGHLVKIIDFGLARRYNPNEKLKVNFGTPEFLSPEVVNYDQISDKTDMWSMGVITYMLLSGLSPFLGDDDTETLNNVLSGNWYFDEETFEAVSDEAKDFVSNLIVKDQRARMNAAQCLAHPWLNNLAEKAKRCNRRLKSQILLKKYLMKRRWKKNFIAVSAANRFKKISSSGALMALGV

[16] = molecular target: Serine/threonine-protein kinase 25 (Homo sapiens) (UniProt O00506); experiment: Inhibition of recombinant human STK25 (1 to 308 residues) at 1 uM using RLGRDKYKTLRQIRQ as substrate incubated for 40 mins in presence of [gamma-33P]-ATP by scintillation counting method relative to control
[17] = molecular target: Mitogen-activated protein kinase kinase kinase 7 (Homo sapiens) (UniProt O43318); experiment: Inhibition of recombinant human TAK1 (1 to 303 residues) at 1 uM using casein as substrate incubated for 40 mins in presence of [gamma-33P]-ATP by scintillation counting method relative to control
Mitogen-activated protein kinase kinase kinase 7 (Homo sapiens), sequence (O43318 whole entry, the tested form may be a part): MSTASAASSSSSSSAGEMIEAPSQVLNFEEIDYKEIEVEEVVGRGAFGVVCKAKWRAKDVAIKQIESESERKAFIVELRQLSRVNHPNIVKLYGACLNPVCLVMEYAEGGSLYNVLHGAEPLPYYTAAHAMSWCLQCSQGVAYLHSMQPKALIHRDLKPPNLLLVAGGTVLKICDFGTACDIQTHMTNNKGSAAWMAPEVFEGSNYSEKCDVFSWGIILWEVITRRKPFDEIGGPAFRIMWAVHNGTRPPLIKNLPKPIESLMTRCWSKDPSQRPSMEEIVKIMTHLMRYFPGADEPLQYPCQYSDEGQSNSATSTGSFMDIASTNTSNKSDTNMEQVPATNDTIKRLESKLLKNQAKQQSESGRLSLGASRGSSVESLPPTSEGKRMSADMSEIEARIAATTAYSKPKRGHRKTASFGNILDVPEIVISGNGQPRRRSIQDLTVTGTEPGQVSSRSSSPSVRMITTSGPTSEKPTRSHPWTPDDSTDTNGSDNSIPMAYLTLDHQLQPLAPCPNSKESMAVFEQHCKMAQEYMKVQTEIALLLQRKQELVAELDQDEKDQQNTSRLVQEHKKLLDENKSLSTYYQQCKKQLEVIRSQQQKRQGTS

[18] = molecular target: MAP kinase-interacting serine/threonine-protein kinase 2 (Homo sapiens) (UniProt Q9HBH9); experiment: Inhibition of recombinant human full length MNK2 at 1 uM using myelin basic protein as substrate incubated for 40 mins in presence of [gamma-33P]-ATP by scintillation counting method relative to control
MAP kinase-interacting serine/threonine-protein kinase 2 (Homo sapiens), sequence (Q9HBH9 whole entry, looked up): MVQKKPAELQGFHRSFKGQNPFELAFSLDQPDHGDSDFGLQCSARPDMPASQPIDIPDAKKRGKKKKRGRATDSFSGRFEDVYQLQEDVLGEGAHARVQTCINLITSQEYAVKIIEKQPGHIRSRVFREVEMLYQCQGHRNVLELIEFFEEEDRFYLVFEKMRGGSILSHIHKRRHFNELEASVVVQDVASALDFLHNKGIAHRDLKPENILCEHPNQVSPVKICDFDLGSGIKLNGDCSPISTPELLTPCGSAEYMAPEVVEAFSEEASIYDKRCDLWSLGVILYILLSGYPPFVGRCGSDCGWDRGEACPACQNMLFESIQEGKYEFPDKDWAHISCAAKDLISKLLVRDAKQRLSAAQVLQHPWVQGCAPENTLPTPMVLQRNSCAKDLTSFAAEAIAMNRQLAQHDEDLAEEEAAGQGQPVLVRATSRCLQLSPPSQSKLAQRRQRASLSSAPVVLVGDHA

[19] = molecular target: Serine/threonine-protein kinase Nek6 (Homo sapiens) (UniProt Q9HC98); experiment: Inhibition of recombinant human NEK6 (2 to end residues) at 1 uM using FLAKSFGSPNRAYKK as substrate incubated for 40 mins in presence of [gamma-33P]-ATP by scintillation counting method relative to control
Serine/threonine-protein kinase Nek6 (Homo sapiens), sequence (Q9HC98 whole entry, the tested form may be a part): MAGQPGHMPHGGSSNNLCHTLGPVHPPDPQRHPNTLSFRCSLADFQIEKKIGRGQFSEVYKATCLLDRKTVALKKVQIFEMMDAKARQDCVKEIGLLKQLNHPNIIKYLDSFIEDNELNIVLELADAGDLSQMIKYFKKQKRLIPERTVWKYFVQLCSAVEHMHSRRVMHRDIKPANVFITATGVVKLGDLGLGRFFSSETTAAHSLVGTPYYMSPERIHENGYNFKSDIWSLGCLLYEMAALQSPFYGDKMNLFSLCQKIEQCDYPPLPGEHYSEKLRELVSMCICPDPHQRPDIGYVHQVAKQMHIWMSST

[20] = molecular target: STE20-like serine/threonine-protein kinase (Homo sapiens) (UniProt Q9H2G2); experiment: Inhibition of recombinant human SLK (1 to 373 residues) at 1 uM using RLGRDKYKTLRQIRQ as substrate incubated for 40 mins in presence of [gamma-33P]-ATP by scintillation counting method relative to control
[21] = molecular target: Insulin receptor (Homo sapiens) (UniProt P06213); experiment: Inhibition of recombinant activated human IR (1005 to 1310 residues) at 1 uM using KKKSPGEYVNIEFG as substrate incubated for 40 mins in presence of [gamma-33P]-ATP by scintillation counting method relative to control
Insulin receptor (Homo sapiens), sequence (P06213 28-758 limits assumed): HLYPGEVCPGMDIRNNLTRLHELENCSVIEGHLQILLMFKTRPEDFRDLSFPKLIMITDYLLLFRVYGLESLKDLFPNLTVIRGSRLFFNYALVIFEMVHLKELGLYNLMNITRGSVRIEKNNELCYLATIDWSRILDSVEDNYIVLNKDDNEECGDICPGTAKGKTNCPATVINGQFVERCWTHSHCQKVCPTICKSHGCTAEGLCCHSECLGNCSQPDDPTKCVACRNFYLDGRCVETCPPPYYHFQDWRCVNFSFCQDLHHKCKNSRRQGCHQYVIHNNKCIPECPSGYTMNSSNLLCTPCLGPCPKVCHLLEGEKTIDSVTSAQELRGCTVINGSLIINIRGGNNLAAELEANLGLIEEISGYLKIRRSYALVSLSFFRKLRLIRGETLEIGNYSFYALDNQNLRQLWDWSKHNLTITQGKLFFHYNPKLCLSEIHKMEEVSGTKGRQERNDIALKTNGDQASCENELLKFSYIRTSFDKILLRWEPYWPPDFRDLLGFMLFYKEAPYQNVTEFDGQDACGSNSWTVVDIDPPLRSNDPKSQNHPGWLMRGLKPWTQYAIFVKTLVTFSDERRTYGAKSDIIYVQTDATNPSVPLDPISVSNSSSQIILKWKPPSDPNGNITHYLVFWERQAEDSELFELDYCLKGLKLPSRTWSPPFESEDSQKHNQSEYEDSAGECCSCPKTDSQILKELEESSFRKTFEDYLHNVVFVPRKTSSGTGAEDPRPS
Insulin receptor (Homo sapiens), sequence (P06213 763-1382 limits assumed): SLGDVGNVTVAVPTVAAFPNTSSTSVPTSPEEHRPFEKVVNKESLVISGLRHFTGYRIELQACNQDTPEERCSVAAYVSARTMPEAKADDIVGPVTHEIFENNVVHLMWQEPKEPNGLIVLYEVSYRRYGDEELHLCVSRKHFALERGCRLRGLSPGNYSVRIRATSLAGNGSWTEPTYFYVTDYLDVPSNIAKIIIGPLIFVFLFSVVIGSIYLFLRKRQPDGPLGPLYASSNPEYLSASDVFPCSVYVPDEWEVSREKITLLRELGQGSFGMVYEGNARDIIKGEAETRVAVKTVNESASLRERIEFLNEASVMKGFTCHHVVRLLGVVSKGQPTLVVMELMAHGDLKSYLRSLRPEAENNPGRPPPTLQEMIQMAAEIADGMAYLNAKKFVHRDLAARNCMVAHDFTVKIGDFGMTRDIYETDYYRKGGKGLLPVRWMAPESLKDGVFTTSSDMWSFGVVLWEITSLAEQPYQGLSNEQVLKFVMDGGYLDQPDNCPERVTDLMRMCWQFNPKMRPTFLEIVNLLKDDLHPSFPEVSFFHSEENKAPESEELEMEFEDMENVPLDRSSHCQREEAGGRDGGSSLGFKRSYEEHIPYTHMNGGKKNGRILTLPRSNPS
Outline: as §1

HeLa [22] = experiment: Antiproliferative activity against human HeLa cells assessed as reduction in cell viability at 80 nM incubated for 48 hrs by EdU staining based laser scanning confocal microscopy; format: functional
Outline: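 Cells, 5×10^4, were seeded in 24-well plates and treated for 48 h. They were then labeled using an EdU Apollo 488 imaging kit with Hoechst 33342 nuclear stain and imaged by laser scanning confocal microscopy. Percent EdU-positive cells = EdU-positive/Hoechst-stained × 100%.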

Question: Which Activity [1] does the source give for `Cc1ccc(NC(=O)C2(C(=O)Nc3ccc(Nc4ncc(F)c(-c5cc(F)c6nc(C)n(C(C)C)c6c5)n4)cc3)CC2)cc1` here?
Answer: Non-Toxic

Question: And the Activity (HeLa [2])?
Answer: Active

Question: What about the inhibition [3] of the same compound?
Answer: 6%

Question: What about the inhibition [4] of the same compound?
Answer: 27%

Question: And the inhibition [5]?
Answer: 17%

Question: And the inhibition [6]?
Answer: 23%

Question: What about the logP [7] of the same compound?
Answer: 2.53

Question: And the inhibition [8]?
Answer: 31%

Question: What about the inhibition [9] of the same compound?
Answer: 0%

Question: What about the inhibition [10] of the same compound?
Answer: Active

Question: What about the Activity [11] of the same compound?
Answer: Non-Toxic

Question: What about the AUC(0-inf) [12] of the same compound?
Answer: 6000 ng·h/mL

Question: What about the inhibition [13] of the same compound?
Answer: 48%

Question: What about the inhibition [14] of the same compound?
Answer: 0%

Question: And the inhibition [15]?
Answer: 30%

Question: And the inhibition [16]?
Answer: 26%

Question: And the inhibition [17]?
Answer: 7%

Question: What about the inhibition [18] of the same compound?
Answer: 10%

Question: What about the inhibition [19] of the same compound?
Answer: 2%

Question: And the inhibition [20]?
Answer: 90%

Question: And the inhibition [21]?
Answer: 27%

Question: Which inhibition (HeLa [22]) does the source give for `COc1cc2nccc(Oc3ccc(NC(=O)C4(C(=O)Nc5ccc(F)cc5)CC4)cc3)c2cc1OC` [CABOZANTINIB] here?
Answer: Active
